Sampled rows, rich in hits. Any-hit rate of the full collection: about 27%.
CYP2C9 act: CYP2C9 (human) activation | AID 1024 | recombinant CYP2C9, luciferin-H conversion, luminescence; hits give high values; factor 1 = untreated enzyme, 0 = blocked | 96,000 compounds, 1.4% hits | activation factor at 5 µM;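 active = activation factor of 2 or more for CYP2C9 at a 5 µM dose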
Cav3 T inh: blocks human Cav3.2 T-type calcium channel. AID 449739. B-score at 10 µM. 100,000 compounds, 4% hits. Cav3.2-expressing cells, Fluo-4 calcium fluorescence FDSS; hits give low values;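 active = single-dose well whose peak fluorescence ratio is a statistical outlier from its plate by either plate-standardised score or position-corrected B-score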
CYP2C9 inh: inhibitors of human CYP2C9 | AID 777 | CYP2C9 Supersomes, luciferin-H conversion, luminescence | 96,000 compounds, 20% hits | P11712 | inhibition, % at 5 µM;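 active = blocking of liver enzyme CYP2C9 beyond about 50% at 5 µM, limit read from the data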
Rev-RRE block: HIV Rev-RRE protein-RNA interaction inhibition; Rev peptide-RRE RNA binding, FRET; 97,000 compounds, 0.79% hits; AID 704; P05866; inhibition, % at 8 µM;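 active = inhibition above the screen-wide mean plus 3 SD, cut at about 35% in these data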
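Test system: Cy5-tagged RRE RNA duplex with fluorescein-tagged Rev peptide | Read-out: % inhibition of FRET ratio versus controls | Probe or stimulus: Labelled Rev peptide | Incubation: 5 min RNA-compound premix plus 15 min binding step, 25 °C | Technique: FRET fluorescence readout | Benchmarks: DMSO low control, neomycin B high control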
CYP2C19 inh: human CYP2C19 inhibition. P33261. CYP2C19 Supersomes, luciferin-H EGE luminescence, 30 min. inhibition, % at 5 µM. 96,000 compounds, 21% hits. AID 778;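 active = CYP2C19 inhibition above a set limit at 5 µM in the primary screen, cut at about 50% in these data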
CYP2C19 activ: activators of human cytochrome P450 2C19; P33261; recombinant CYP2C19, luciferin-H EGE luminescence; hits give high values; 0 = fully inhibited enzyme, 1 = untreated enzyme; activation factor at 5 µM; 96,000 tested, under 10 active;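 active = activation factor of at least 2 at 5 µM in the primary screen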
A number is an active result; 0 = inactive; - = not tested or not shown.

SMILES	CYP2C9 act	Cav3 T inh	CYP2C9 inh	Rev-RRE block	CYP2C19 inh	CYP2C19 activ
CC(Nc1cc(=O)n(C)c(=O)[nH]1)c1ccccc1 (stereo unspecified)	0	0	0	0	0	0
Cc1ccc(C)c(S(=O)(=O)N2CCN(C(=O)Cn3c(C(F)(F)F)nc4ccccc43)CC2)c1	0	0	0	0	0	0
CCn1c(SCC(=O)N2CCCc3ccccc32)nc2ccccc2c1=O	0	-6.86	96.8	0	69.4	0
CCCc1nc2ccccc2c(=O)n1/N=C/c1ccccc1O	0	0	86	0	62	0
CCOC(=O)c1sc(=S)n(-c2ccc(Cl)cc2)c1SC	0	0	0	0	0	0
COCCCNC(=O)/C=C/c1ccc(Cl)cc1	0	0	0	0	0	0
C=CCN1C(=O)C(Cc2ccc(C)cc2)S/C1=N/N=C/c1ccco1 (stereo unspecified)	0	0	0	0	0	0
CCCC[C@@H]1CCCO[C@@](C(=O)NCc2ccccn2)(C(F)(F)F)C1	-	0	-	-	-	-
Cc1c(C(=O)N2CCOCC2)sc2ncnc(N3CCc4ccccc4C3)c12	0	0	65.3	0	0	0
CC1Cc2ccccc2N1C(=O)CCn1c(=O)sc2ccccc21 (stereo unspecified)	-	0	-	-	-	-
CCOc1ccccc1NC(=O)c1c(NC(=O)CNCc2ccco2)sc2c1CCC2	0	-	0	-	0	0
C=CCn1c(=O)n(CCOC)c(=O)c2sc3ccccc3c21	0	0	0	0	0	0
COc1ccc(-c2noc(CCCC(=O)O)n2)cc1	0	0	0	-	0	0
c1ccc(COc2ccc(OCCOCCn3cncn3)cc2)cc1	0	0	0	0	0	0
CCN(CC)C(=O)c1ccc(CS(=O)(=O)c2ccc(OC)cc2)o1	-	0	-	0	-	-
CCOc1cc(CN2CCN(c3cccc(C(F)(F)F)c3)CC2)ccc1OC	0	-4.4	0	0	0	0
NC(=O)c1ccc(OCC(F)(F)C(F)(F)C(F)(F)C(F)(F)C(F)(F)C(F)F)cc1	0	0	0	0	55	0
COC(=O)c1cc(S(=O)(=O)N2CCOCC2)c(N2CCOCC2)cc1N1CCOCC1	0	0	76	-	0	0
CCOC(=O)/C(C(N)=NCc1ccco1)=C(/O)c1ccccc1	0	0	0	0	55	0
COc1cccc(NC(=O)CN(c2cccc(C(F)(F)F)c2)S(C)(=O)=O)c1	0	-	70	-	88	0
COCCCn1c2nc3ccccc3nc2c2c(=O)n(-c3ccccc3OC)cnc21	0	0	0	0	54	0
COC(=O)CCP(=O)(O)Cc1ccccc1CP(=O)(O)CCC(=O)OC	0	0	0	0	0	0
CCCn1c(N2CCN(CC(=O)c3c[nH]c4ccccc34)CC2)nc2c1c(=O)[nH]c(=O)n2C	0	0	70	0	0	0
O=C(Nc1nnc(CCN2CCOCC2)s1)C1CCCCC1	0	0	0	0	0	0
COc1ccc(-c2cc(C(F)(F)F)n3nc(C(=O)Nc4cc(C)on4)cc3n2)cc1OC	0	-	0	0	0	0
SMILES	CYP2C9 act	Cav3 T inh	CYP2C9 inh	Rev-RRE block	CYP2C19 inh	CYP2C19 activ
COc1cc(OC)cc(-c2cc3nc(C)cc(N4CCN(C(=O)c5ccco5)CC4)n3n2)c1	0	-	0	0	55	0
COCCCN(C(C)=O)c1nc(-c2ccccc2)cs1	0	0	0	0	0	0
COc1ccc(OC)c(S(=O)(=O)n2nc(C)cc2C)c1	0	0	0	0	68.1	0
COC(=O)c1cc2sc(Cl)cc2n1CC(=O)Nc1cccc(SC)c1	0	0	75	0	0	0
CCCN(CCC)S(=O)(=O)c1ccc(C(=O)Nc2ccc(OCC(=O)N3CCOCC3)cc2)cc1	0	0	79.6	0	0	0
CCC(=O)N1CCCc2cc(S(=O)(=O)N3CCCc4ccccc43)ccc21	0	0	0	0	0	0
COc1ccccc1CNC(=O)C1CCCN(S(=O)(=O)c2cnc[nH]2)C1 (stereo unspecified)	0	0	90.0	0	96.6	0
C=CCSc1nc2sc(C)c(C)c2c(=O)[nH]1	-	0	-	-	-	-

Assay outcomes: PubChem, several laboratories
